Assay [1] concerns COX. The note with it: ref Haanen, 2001; cited from earlier work.
Assay [2] has as its system COX-1 and COX-2. Description: COX Fluorescent Activity Assay. Type of assay: biochemical.
For assay [3], the system named is HeLa/RXRα/1–134 and RXRα/Δ80 cells. Description: Colony formation. Type of assay: cell-based. The following applies: 25 μM. In short, it runs like this: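 Clonogenic survival of HeLa stably expressing RXRα/1–134, and of SW480 or HCT116 stably expressing GFP-RXRα/Δ80. Cells were grown in 6-well plates for 5 days, then exposed to 25 μM test compound in 0.5% serum medium for 3 days. Colonies were fixed with 4% paraformaldehyde and stained with 0.1% crystal violet.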

Assay [4] addresses T1, RXRα LBD (Homo sapiens, UniProt P19793).
T1 sequence (P19793 227-458 limits assumed): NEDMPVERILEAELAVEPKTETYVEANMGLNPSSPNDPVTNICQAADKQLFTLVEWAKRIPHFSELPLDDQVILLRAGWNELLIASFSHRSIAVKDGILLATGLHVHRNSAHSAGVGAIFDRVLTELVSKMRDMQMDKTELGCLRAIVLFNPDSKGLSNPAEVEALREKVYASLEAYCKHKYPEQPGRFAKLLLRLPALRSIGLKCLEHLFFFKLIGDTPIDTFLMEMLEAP
Description: Competition ligand-binding assay with [3H]9-cis-RA. The note with it: Sulindac analogs. The method, boiled down: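 Competitive binding: RXR ligand-binding domain incubated with [3H]-9-cis-RA, with or without unlabeled 9-cis-RA or test compound. Bound radioligand was quantified by liquid scintillation counting.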

The subject of assay [5] is prostaglandin E2 (PGE2) production, A549 cells. Description: Prostaglandin E2 production. Format: cell-based. In short, it runs like this: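 A549 cells were stimulated with TNFα 10 ng/ml for 24 hr, then exposed to test compound for 30 min. PGE2 was measured by enzyme immunoassay kit and expressed as the ratio of PGE2 with compound to PGE2 with vehicle.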
Assay [6] has as its system RXRα/Δ80 tumor. Nature of the assay: RXRα/Δ80 tumor growth in nude mice. Type of assay: in vivo, Nude mice (BALB/c). The following applies: 60 mg/kg intraperitoneally, two weeks.
Assay [7] deals with cancer cell lines (HepG2, ZR-75-1). Description: PARP cleavage and caspase-8 activation by immunoblotting. Type of assay: cell-based. In short, it runs like this:
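Immunoblot for PARP cleavage and cleaved caspase-8 (p43/p41). ZR-75-1 cells were exposed to TNFα and/or test compound (50 or 75 μM) for 6 hr. HepG2 cells in 1% FBS medium received TNFα 10 ng/ml and/or 75 μM compound for 4 hr. Some cells were pretreated with 1 μM SR11237 for 1 hr.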
A general note: Immunoblotting shows a protein as a band on a membrane.

Assay [8] concerns the target T2, tRXRα/p85α interaction (Homo sapiens, UniProt P19793).
T2 sequence (P19793 81-462 limits assumed): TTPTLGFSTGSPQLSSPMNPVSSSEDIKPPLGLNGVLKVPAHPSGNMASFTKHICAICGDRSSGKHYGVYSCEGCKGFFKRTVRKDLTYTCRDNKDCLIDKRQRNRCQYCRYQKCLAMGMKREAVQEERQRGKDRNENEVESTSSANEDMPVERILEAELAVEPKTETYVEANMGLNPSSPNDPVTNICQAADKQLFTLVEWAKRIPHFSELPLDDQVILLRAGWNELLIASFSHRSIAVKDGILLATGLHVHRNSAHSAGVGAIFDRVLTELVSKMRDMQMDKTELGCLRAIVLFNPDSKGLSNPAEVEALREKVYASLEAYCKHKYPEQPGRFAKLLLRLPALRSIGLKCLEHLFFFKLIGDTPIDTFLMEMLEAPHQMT
Nature of the assay: tRXRα/p85α interaction by co-immunoprecipitation. The following applies: A549 cells, 50 μM, absence or presence of TNFα. Type of assay: cell-based. In short, it runs like this: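 Two co-immunoprecipitation set-ups in A549 cells. (a) Endogenous protein: cells received TNFα 10 ng/ml and/or 100 μM test compound for 30 min, then were immunoprecipitated with the C-terminal ΔN197 RXRα antibody and blotted for p85α. (b) Transfected Flag-p85α and Myc-RXRα/Δ80: cells were pretreated with 50 μM compound for 1 hr, then given TNFα for 30 min, and immunoprecipitated with anti-Flag.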

Assay [9] deals with AKT activation. Description: AKT activation by immunoblotting. Format: cell-based. The note with it: 50 μM. The method, boiled down:
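Immunoblot for Ser473-phospho-AKT. Cells were serum-starved overnight and exposed to 100 μM test compound for 1 hr. In TNFα arms, cells were pretreated with compound (100 μM in A549, 50 μM in PC3) for 1 hr and then given TNFα 10 ng/ml for 30 min. Some cells were transfected with RXRα, RARγ or control siRNA for 48 hr beforehand. Compound was dissolved in DMSO.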

With `CC1=C(CC(=O)O)c2cc(F)ccc2/C1=C/c1ccc([S+](C)[O-])cc1` (centres unmarked) [sulindac sulfoxide], in [1], the COX-inhibiting activity result is reported as “no COX-inhibiting activity”.
In the case of `CC1=C(CC(=O)O)c2cc(F)ccc2/C1=C\c1ccc(S(C)(=O)=O)cc1` [sulindac sulfone], the COX-inhibiting activity entry in assay [1] was “no COX-inhibiting activity”.
With `CC1=C(CC(=O)O)c2cc(F)ccc2/C1=C\c1ccc(C(C)C)cc1` [K-80003], in assay [2], the “Inhibition of COX activities” value is “no detectable inhibition”. For the same compound, the Colony formation entry in assay [3] is recorded as “almost completely suppressed”. Further, the RXRα-binding activity entry in assay [4] is on record as “most potent”. Besides, the “Inhibition of constitutive and TNFα or IL-1β-induced PGE2 production” value in assay [5] is “failed to inhibit”. For the same compound, in assay [6], the “Inhibition of RXRα/Δ80 tumor growth, compared with Sulindac” value is listed as “much more potent inhibitory effect than Sulindac”. Also, in assay [7] (ZR-75-1 cells, K-80003 50 μM, Sulindac 75 μM, 6 hr), the “PARP cleavage with TNFα, compared with Sulindac” value is listed as “more effective than Sulindac”. Further, the “PARP cleavage and caspase-8 activation, with TNFα” value in assay [7] (various cancer cell lines) is “synergistically induced PARP cleavage and caspase-8 activation”. Besides, the “Interaction of RXRα/Δ80 with p85α, compared with Sulindac” value in assay [8] is “more potently inhibited”. Besides, the “Inhibition of RA- and TNFα-induced AKT activation, compared with Sulindac” value in [9] is reported as “much more effective than Sulindac”.

(Values after publication PMC2907921 (Cancer cell, 2010).)
